Results as given in ChEMBL document CHEMBL3739379, “Anti-Candida activity and cytotoxicity of a large library of new N-substituted-1,3-thiazolidin-4-one derivatives” (Eur J Med Chem, 2016).
Converted amounts (≈) assume the structure as drawn.

Tests used:
[1] = test system: Staphylococcus aureus; assay: Antibacterial activity against Staphylococcus aureus after 18 to 22 hrs by broth microdilution method; assay type: functional
Method in brief: (§1)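 Broth microdilution per NCCLS in Mueller-Hinton II broth; isolates subcultured for purity. Compounds dissolved in DMSO, serial dilutions 256 to 0.5 µg/mL; inoculum 10^5/mL. Controls: organism without compound, medium only. Incubation 18 to 22 h at 35 °C. MIC is the lowest concentration giving complete growth inhibition, read by unaided eye.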

[2] = test system: Staphylococcus warneri; assay: Antibacterial activity against Staphylococcus warneri after 18 to 22 hrs by broth microdilution method; assay type: functional; method in brief: as §1
[3] = test system: Enterococcus faecalis; assay: Antibacterial activity against […] faecalis after 18 to 22 hrs by broth microdilution method; assay type: functional; method in brief: as §1
[4] = test system: Staphylococcus haemolyticus; assay: Antibacterial activity against Staphylococcus haemolyticus after 18 to 22 hrs by broth microdilution method; assay type: functional; method in brief: as §1
[5] = test system: Escherichia coli; assay: Antibacterial activity against Escherichia coli at after 18 to 22 hrs by broth microdilution method; assay type: functional; method in brief: as §1
[6] = test system: Proteus mirabilis; assay: Antibacterial activity against Proteus mirabilis after 18 to 22 hrs by broth microdilution method; assay type: functional; method in brief: as §1
[7] = test system: Enterobacter sp.; assay: Antibacterial activity against Enterobacter sp. after 18 to 22 hrs by broth microdilution method; assay type: functional; method in brief: as §1
[8] = test system: Klebsiella oxytoca; assay: Antibacterial activity against Klebsiella oxytoca after 18 to 22 hrs by broth microdilution method; assay type: functional; method in brief: as §1
[9] = test system: Candida albicans; assay: Antifungal activity against Candida albicans clinical isolate after 24 hrs by sabouraud dextrose broth based microdilution method; assay type: functional
Method in brief: (§2)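 Clinical isolates identified by conventional methods and subcultured for purity. Broth microdilution per NCCLS in Sabouraud dextrose broth; compounds dissolved in DMSO and serially diluted; inoculum 10^3/mL. Controls: fungi without compound, medium only. Incubated 24 h at 37 °C. MIC is the lowest concentration with complete growth inhibition by unaided eye. Values are geometric means over isolates per species.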

[10] = test system: Nakaseomyces glabratus; assay: Antifungal activity against Candida glabrata clinical isolate after 24 hrs by sabouraud dextrose broth based microdilution method; assay type: functional; method in brief: as §2
[11] = test system: Candida tropicalis; assay: Antifungal activity against Candida tropicalis clinical isolate after 24 hrs by sabouraud dextrose broth based microdilution method; assay type: functional; method in brief: as §2
[12] = test system: Pichia kudriavzevii; assay: Antifungal activity against Candida krusei clinical isolate after 24 hrs by sabouraud dextrose broth based microdilution method; assay type: functional; method in brief: as §2
[13] = test system: Candida parapsilosis; assay: Antifungal activity against Candida parapsilosis clinical isolate after 24 hrs by sabouraud dextrose broth based microdilution method; assay type: functional; settings: Lodderomyces parapsilosis; method in brief: as §2
[14] = test system: [Candida] sake; assay: Antifungal activity against Candida sake clinical isolate after 24 hrs by sabouraud dextrose broth based microdilution method; assay type: functional; settings: Fermentozyma sake; method in brief: as §2
[15] = Cytotoxicity against human Hep2 cells assessed as cell survival at 100 ug/ml after 24 hrs by trypan blue exclusion test (reference value: 87 to 94%); assay type: cell-based, HEp-2; settings: read-out: Survival
[16] = Cytotoxicity against human Hep2 cells assessed as cell survival at 50 ug/ml after 24 hrs by trypan blue exclusion test (reference value: 87 to 94%); assay type: cell-based, HEp-2; settings: read-out: Survival
[17] = Cytotoxicity against human Hep2 cells assessed as cell survival at 5 ug/ml after 24 hrs by trypan blue exclusion test (reference value: 87 to 94%); assay type: cell-based, HEp-2; settings: read-out: Survival
[18] = Cytotoxicity against human Hep2 cells assessed as cell survival at 0.5 ug/ml after 24 hrs by trypan blue exclusion test (reference value: 87 to 94%); assay type: cell-based, HEp-2; settings: read-out: Survival
[19] = Cytotoxicity against human Hep2 cells assessed as cell survival at 0.05 ug/ml after 24 hrs by trypan blue exclusion test (reference value: 87 to 94%); assay type: cell-based, HEp-2; settings: read-out: Survival
[20] = Cytotoxicity against human Hep2 cells assessed as cell survival after 24 hrs by trypan blue exclusion method; assay type: cell-based, HEp-2
Method in brief: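 Hep2 cells grown in DMEM with 10% FBS and 1% streptomycin-penicillin at 37 °C, 5% CO2, used at 60-70% confluency. Seeded at 1 x 10^5/mL and exposed 24 h to five concentrations (0.05-100 µg/mL), DMSO ≤0.5%. Controls: medium alone, DMSO, 1 mM nitroprusside. Cells scraped, recovered 30 min, stained 1:1 with 0.4% Trypan blue, counted by two operators. Means of ≥3 independent experiments.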

[21] = Selectivity index, ratio of CC50 for human Hep2 cells to MIC for Candida glabrata; set-up: species or system HEp-2
Method in brief: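 Ratio of CC50 from the 24 h Trypan blue assay on Hep2 cells to the MIC against C. glabrata from the 24 h, 37 °C Sabouraud broth microdilution.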

SMILES	MIC [1]	MIC [2]	MIC [3]	MIC [4]	MIC [5]	MIC [6]	MIC [7]	MIC [8]	MIC [9]	MIC [10]	MIC [11]	MIC [12]	MIC [13]	MIC [14]	viability at 24 h, 100 ug/ml [15]	viability at 24 h, 50 ug/ml [16]	viability at 24 h, 5 ug/ml [17]	viability at 24 h, 0.5 ug/ml [18]	viability at 24 h, 0.05 ug/ml [19]	CC50 at 24 h [20]	also measured
C/C(CC(C)C)=N\N=C1/SCC(=O)N1Cc1ccc([N+](=O)[O-])cc1	> 256 µg/mL	> 256 µg/mL	> 256 µg/mL	> 256 µg/mL	> 256 µg/mL	> 256 µg/mL	> 256 µg/mL	> 256 µg/mL	1 µg/mL (≈ 2.87 µM)	1 µg/mL (≈ 2.87 µM)	32 µg/mL (≈ 91.8 µM)	2 µg/mL (≈ 5.74 µM)	2 µg/mL (≈ 5.74 µM)	4 µg/mL (≈ 11.5 µM)	0%	0%	82%	92.5%	93%	32 µg/mL (≈ 91.8 µM)	–
CCCCC/C(C)=N/N=C1\SCC(=O)N1Cc1ccc([N+](=O)[O-])cc1	> 256 µg/mL	> 256 µg/mL	> 256 µg/mL	> 256 µg/mL	> 256 µg/mL	> 256 µg/mL	> 256 µg/mL	> 256 µg/mL	4 µg/mL (≈ 11 µM)	1 µg/mL (≈ 2.76 µM)	64 µg/mL (≈ 177 µM)	2 µg/mL (≈ 5.52 µM)	2 µg/mL (≈ 5.52 µM)	2 µg/mL (≈ 5.52 µM)	0%	0%	87%	93.5%	95.4%	35 µg/mL (≈ 96.6 µM)	–
C/C(CC(C)C)=N\N=C1/SCC(=O)N1CN1C(=O)c2ccccc2C1=O	> 256 µg/mL	> 256 µg/mL	> 256 µg/mL	> 256 µg/mL	> 256 µg/mL	> 256 µg/mL	> 256 µg/mL	> 256 µg/mL	2 µg/mL (≈ 5.37 µM)	1 µg/mL (≈ 2.68 µM)	64 µg/mL (≈ 172 µM)	2 µg/mL (≈ 5.37 µM)	2 µg/mL (≈ 5.37 µM)	2 µg/mL (≈ 5.37 µM)	47%	79%	90%	92.8%	94%	99 µg/mL (≈ 266 µM)	Selectivity Index [21]: 99
O=C1CS/C(=N\N=C2CCCC2)N1Cc1ccc([N+](=O)[O-])cc1	> 256 µg/mL	> 256 µg/mL	> 256 µg/mL	> 256 µg/mL	> 256 µg/mL	> 256 µg/mL	> 256 µg/mL	> 256 µg/mL	2 µg/mL (≈ 6.02 µM)	16 µg/mL (≈ 48.1 µM)	1 µg/mL (≈ 3.01 µM)	8 µg/mL (≈ 24.1 µM)	16 µg/mL (≈ 48.1 µM)	16 µg/mL (≈ 48.1 µM)	0%	0%	51%	88%	95%	28 µg/mL (≈ 84.2 µM)	–
CC(C)=N/N=C1\SCC(=O)N1CN1C(=O)c2ccccc2C1=O	> 256 µg/mL	> 256 µg/mL	> 256 µg/mL	> 256 µg/mL	> 256 µg/mL	> 256 µg/mL	> 256 µg/mL	> 256 µg/mL	4 µg/mL (≈ 12.1 µM)	1 µg/mL (≈ 3.03 µM)	1 µg/mL (≈ 3.03 µM)	2 µg/mL (≈ 6.05 µM)	2 µg/mL (≈ 6.05 µM)	2 µg/mL (≈ 6.05 µM)	0%	0%	61%	73%	86%	22 µg/mL (≈ 66.6 µM)	–
C/C(CC(C)C)=N\N=C1/SCC(=O)N1Cc1cccc2ccccc12	> 256 µg/mL	> 256 µg/mL	> 256 µg/mL	> 256 µg/mL	> 256 µg/mL	> 256 µg/mL	> 256 µg/mL	> 256 µg/mL	4 µg/mL (≈ 11.3 µM)	1 µg/mL (≈ 2.83 µM)	64 µg/mL (≈ 181 µM)	2 µg/mL (≈ 5.66 µM)	2 µg/mL (≈ 5.66 µM)	4 µg/mL (≈ 11.3 µM)	46%	73.6%	87.5%	91%	93.2%	95 µg/mL (≈ 269 µM)	Selectivity Index [21]: 95
CC1CCC/C1=N\N=C1/SCC(=O)N1Cc1ccc([N+](=O)[O-])cc1 (stereo unspecified)	> 256 µg/mL	> 256 µg/mL	> 256 µg/mL	> 256 µg/mL	> 256 µg/mL	> 256 µg/mL	> 256 µg/mL	> 256 µg/mL	4 µg/mL (≈ 11.5 µM)	16 µg/mL (≈ 46.2 µM)	2 µg/mL (≈ 5.77 µM)	2 µg/mL (≈ 5.77 µM)	8 µg/mL (≈ 23.1 µM)	2 µg/mL (≈ 5.77 µM)	–	–	–	–	–	–	–
C/C(=N\N=C1/SCC(=O)N1Cc1ccc([N+](=O)[O-])cc1)c1ccco1	> 256 µg/mL	> 256 µg/mL	> 256 µg/mL	> 256 µg/mL	> 256 µg/mL	> 256 µg/mL	> 256 µg/mL	> 256 µg/mL	32 µg/mL (≈ 89.3 µM)	32 µg/mL (≈ 89.3 µM)	16 µg/mL (≈ 44.6 µM)	4 µg/mL (≈ 11.2 µM)	8 µg/mL (≈ 22.3 µM)	8 µg/mL (≈ 22.3 µM)	–	–	–	–	–	–	–
CCC/C(C)=N/N=C1\SCC(=O)N1CN1C(=O)c2ccccc2C1=O	> 256 µg/mL	> 256 µg/mL	> 256 µg/mL	> 256 µg/mL	> 256 µg/mL	> 256 µg/mL	> 256 µg/mL	> 256 µg/mL	2 µg/mL (≈ 5.58 µM)	2 µg/mL (≈ 5.58 µM)	4 µg/mL (≈ 11.2 µM)	2 µg/mL (≈ 5.58 µM)	2 µg/mL (≈ 5.58 µM)	4 µg/mL (≈ 11.2 µM)	–	–	–	–	–	–	–
CC1CCCC/C1=N\N=C1/SCC(=O)N1Cc1cccc2ccccc12 (stereo unspecified)	> 256 µg/mL	> 256 µg/mL	> 256 µg/mL	> 256 µg/mL	> 256 µg/mL	> 256 µg/mL	> 256 µg/mL	> 256 µg/mL	4 µg/mL (≈ 10.9 µM)	8 µg/mL (≈ 21.9 µM)	4 µg/mL (≈ 10.9 µM)	16 µg/mL (≈ 43.8 µM)	16 µg/mL (≈ 43.8 µM)	2 µg/mL (≈ 5.47 µM)	–	–	–	–	–	–	–
C/C(=N\N=C1/SCC(=O)N1Cc1ccc([N+](=O)[O-])cc1)C1CCCCC1	> 256 µg/mL	> 256 µg/mL	> 256 µg/mL	> 256 µg/mL	> 256 µg/mL	> 256 µg/mL	> 256 µg/mL	> 256 µg/mL	4 µg/mL (≈ 10.7 µM)	16 µg/mL (≈ 42.7 µM)	32 µg/mL (≈ 85.5 µM)	2 µg/mL (≈ 5.34 µM)	32 µg/mL (≈ 85.5 µM)	32 µg/mL (≈ 85.5 µM)	–	–	–	–	–	–	–
O=C1CS/C(=N\N=C\c2cccc3ccccc23)N1Cc1ccc([N+](=O)[O-])cc1	> 256 µg/mL	> 256 µg/mL	> 256 µg/mL	> 256 µg/mL	> 256 µg/mL	> 256 µg/mL	> 256 µg/mL	> 256 µg/mL	256 µg/mL (≈ 633 µM)	64 µg/mL (≈ 158 µM)	16 µg/mL (≈ 39.6 µM)	8 µg/mL (≈ 19.8 µM)	8 µg/mL (≈ 19.8 µM)	8 µg/mL (≈ 19.8 µM)	–	–	–	–	–	–	–
